Measured values: ChEMBL document CHEMBL1926614, “Substituted thiazoles V. synthesis and antitumor activity of novel thiazolo[2,3-b]quinazoline and pyrido[4,3-d]thiazolo[3,2-a]pyrimidine analogues” (2012)

How the values were obtained:
Assay type in all cases: functional
HOP-62 = experiment: Growth inhibition of human HOP62 cells at 10 uM after 48 hrs by coulter counting; conditions: HOP-62, 48 h, read-out: GI
Outline: (§1)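 Single-dose primary screen across the full NCI 60-cell-line panel. Stocks were made in DMSO and diluted in PBS to a final DMSO below 1%. Cultures at 6 × 10⁴ cells/ml were run in duplicate wells alongside PBS/DMSO vehicle controls at 37 °C in humidified 5% CO₂. Data were expressed as percent growth of treated cells.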

SF-268 = experiment: Growth inhibition of human SF268 cells at 10 uM after 48 hrs by coulter counting; conditions: SF-268, 48 h, read-out: GI; outline: as §1
RPMI-8226 = experiment: Growth inhibition of human RPMI8226 cells at 10 uM after 48 hrs by coulter counting; conditions: RPMI-8226, 48 h, read-out: GI; outline: as §1
SK-MEL-5 = experiment: Growth inhibition of human SK-MEL-5 cells at 10 uM after 48 hrs by coulter counting; conditions: SK-MEL-5, 48 h, read-out: GI; outline: as §1
DU-145 = experiment: Growth inhibition of human DU145 cells at 10 uM after 48 hrs by coulter counting; conditions: DU-145, 48 h, read-out: GI; outline: as §1
UACC-257 = experiment: Growth inhibition of human UACC257 cells at 10 uM after 48 hrs by coulter counting; conditions: UACC-257, 48 h, read-out: GI
Outline: (§2)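 Single-dose screen in the NCI 60 human tumor cell line panel (nine subpanels). Compounds dissolved in DMSO and diluted in phosphate buffered saline, keeping final DMSO below 1%. Added in duplicate wells to cells at 6 × 10⁴ cells/ml. Controls held PBS and DMSO at matching dilutions. Incubated at 37 °C, humidified, 5% CO₂. Reported as percent growth of treated cells.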

HCC 2998 = experiment: Growth inhibition of human HCC2998 cells at 10 uM after 48 hrs by coulter counting; conditions: HCC 2998, 48 h, read-out: GI; outline: as §1
SNB-75 = experiment: Growth inhibition of human SNB75 cells at 10 uM after 48 hrs by coulter counting; conditions: SNB-75, 48 h, read-out: GI; outline: as §1
U-251 = experiment: Growth inhibition of human U251 cells at 10 uM after 48 hrs by coulter counting; conditions: U-251, 48 h, read-out: GI; outline: as §2
HL-60(TB) = experiment: Growth inhibition of human HL-60(TB) cells at 10 uM after 48 hrs by coulter counting; conditions: HL-60, 48 h, read-out: GI
Outline: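 Test compound was dissolved in DMSO and diluted in phosphate-buffered saline to a final DMSO level below 1%. Dilutions were plated in duplicate with cell culture at 6 × 10⁴ cells/ml. Vehicle controls held PBS and DMSO at matching dilutions. Incubation was at 37 °C, humidified, under 5% CO₂. Data were reported as percent growth of treated cells.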

MCF7 = experiment: Growth inhibition of human MCF7 cells at 10 uM after 48 hrs by coulter counting; conditions: MCF7, 48 h, read-out: GI; outline: as §1
A549 = experiment: Growth inhibition of human A549 cells at 10 uM after 48 hrs by coulter counting; conditions: A549, 48 h, read-out: GI; outline: as §1
MOLT-4 = experiment: Growth inhibition of human MOLT4 cells at 10 uM after 48 hrs by coulter counting; conditions: MOLT-4, 48 h, read-out: GI; outline: as §1
IGROV-1 = experiment: Growth inhibition of human IGROV1 cells at 10 uM after 48 hrs by coulter counting; conditions: IGROV-1, 48 h, read-out: GI; outline: as §1
NCI-H522 = experiment: Growth inhibition of human NCI-H522 cells at 10 uM after 48 hrs by coulter counting; conditions: NCI-H522, 48 h, read-out: GI; outline: as §1
SK-MEL-28 = experiment: Growth inhibition of human SK-MEL-28 cells at 10 uM after 48 hrs by coulter counting; conditions: SK-MEL-28, 48 h, read-out: GI; outline: as §1
EKVX = experiment: Growth inhibition of human EKVX cells at 10 uM after 48 hrs by coulter counting; conditions: read-out: GI; outline: as §1
HCT-116 = experiment: Growth inhibition of human HCT116 cells at 10 uM after 48 hrs by coulter counting; conditions: HCT-116, 48 h, read-out: GI; outline: as §1
NCI/ADR-RES = experiment: Growth inhibition of human NCI/ADR-RES cells at 10 uM after 48 hrs by coulter counting; conditions: read-out: GI; outline: as §1
UO-31 = experiment: Growth inhibition of human UO31 cells at 10 uM after 48 hrs by coulter counting; conditions: UO-31, 48 h, read-out: GI; outline: as §2
OVCAR-4 = experiment: Growth inhibition of human OVCAR4 cells at 10 uM after 48 hrs by coulter counting; conditions: OVCAR-4, 48 h, read-out: GI; outline: as §1
SNB-19 = experiment: Growth inhibition of human SNB19 cells at 10 uM after 48 hrs by coulter counting; conditions: SNB-19, 48 h, read-out: GI; outline: as §1
[1] = Growth inhibition of human NCI-322M cells at 10 uM after 48 hrs by coulter counting; conditions: read-out: GI; outline: as §1
SF-295 = experiment: Growth inhibition of human SF295 cells at 10 uM after 48 hrs by coulter counting; conditions: SF-295, 48 h, read-out: GI; outline: as §1
KM12 = experiment: Growth inhibition of human KM12 cells at 10 uM after 48 hrs by coulter counting; conditions: KM12, 48 h, read-out: GI; outline: as §1
BT-549 = experiment: Growth inhibition of human BT549 cells at 10 uM after 48 hrs by coulter counting; conditions: BT-549, 48 h, read-out: GI; outline: as §1
NCI-H226 = experiment: Growth inhibition of human NCI-H226 cells at 10 uM after 48 hrs by coulter counting; conditions: NCI-H226, 48 h, read-out: GI; outline: as §1
M14 = experiment: Growth inhibition of human M14 cells at 10 uM after 48 hrs by coulter counting; conditions: M14, 48 h, read-out: GI; outline: as §1
CCRF-CEM = experiment: Growth inhibition of human CCRF-CEM cells at 10 uM after 48 hrs by coulter counting; conditions: read-out: GI; outline: as §1
T47D = experiment: Growth inhibition of human T47D cells at 10 uM after 48 hrs by coulter counting; conditions: read-out: GI; outline: as §2
A498 = experiment: Growth inhibition of human A498 cells at 10 uM after 48 hrs by coulter counting; conditions: A498, 48 h, read-out: GI; outline: as §1
UACC-62 = experiment: Growth inhibition of human UACC62 cells at 10 uM after 48 hrs by coulter counting; conditions: UACC-62, 48 h, read-out: GI; outline: as §2
NCI-H460 = experiment: Growth inhibition of human NCI-H460 cells at 10 uM after 48 hrs by coulter counting; conditions: NCI-H460, 48 h, read-out: GI; outline: as §1
ACHN = experiment: Growth inhibition of human ACHN cells at 10 uM after 48 hrs by coulter counting; conditions: read-out: GI; outline: as §1
HT-29 = experiment: Growth inhibition of human HT-29 cells at 10 uM after 48 hrs by coulter counting; conditions: HT-29, 48 h, read-out: GI; outline: as §1
LOX IMVI = experiment: Growth inhibition of human LOXIMVI cells at 10 uM after 48 hrs by coulter counting; conditions: read-out: GI; outline: as §1
CAKI-1 = experiment: Growth inhibition of human Caki1 cells at 10 uM after 48 hrs by coulter counting; conditions: CAKI-1, 48 h, read-out: GI; outline: as §1
K562 = experiment: Growth inhibition of human K562 cells at 10 uM after 48 hrs by coulter counting; conditions: K562, 48 h, read-out: GI; outline: as §1
MDA-MB-435 = experiment: Growth inhibition of human MDA-MB-435 cells at 10 uM after 48 hrs by coulter counting; conditions: MDA-MB-435, 48 h, read-out: GI; outline: as §1
SK-MEL-2 = experiment: Growth inhibition of human SK-MEL-2 cells at 10 uM after 48 hrs by coulter counting; conditions: SK-MEL-2, 48 h, read-out: GI; outline: as §1
NCI-H23 = experiment: Growth inhibition of human NCI-H23 cells at 10 uM after 48 hrs by coulter counting; conditions: NCI-H23, 48 h, read-out: GI; outline: as §1
[2] = Cytotoxicity against human ovarian cancer cells after 48 hrs by coulter counting; conditions: Cancer cell lines
Outline: (§3)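 NCI 60-cell-line panel covering nine tumour subpanels, tested over a 5-log dose range. Compounds were dissolved in DMSO and diluted in phosphate-buffered saline to a final DMSO below 1%. Wells held 6 × 10⁴ cells/ml and were run in duplicate. Controls contained PBS and DMSO at matching dilutions. Incubation was at 37 °C in humidified 5% CO₂. GI₅₀, TGI and LC₅₀ were reported.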

[3] = Cytotoxicity against human CNS cancer cells after 48 hrs by coulter counting; conditions: Cancer cell lines; outline: as §3
[4] = Cytotoxicity against human breast cancer cells after 48 hrs by coulter counting; conditions: Cancer cell lines; outline: as §3
[5] = Cytotoxicity against human melanoma cells after 48 hrs by coulter counting; conditions: Melanoma cell; outline: as §3
[6] = Cytotoxicity against human leukemia cells after 48 hrs by coulter counting; conditions: Leukemia cell; outline: as §3
[7] = Cytotoxicity against human prostate cancer cells after 48 hrs by coulter counting; conditions: Cancer cell lines; outline: as §3
[8] = Cytotoxicity against human renal cancer cells after 48 hrs by coulter counting; conditions: Cancer cell lines; outline: as §3
NSCLC = experiment: Cytotoxicity against human NSCLC cells after 48 hrs by coulter counting; outline: as §3
[9] = Cytotoxicity against human colon cancer cells after 48 hrs by coulter counting; conditions: Cancer cell lines; outline: as §3
[10] = read-out: LC50 (the source's name)

Structure (SMILES): CC1=CSC2=NC3=C(CCC/C3=C\c3cccs3)C(c3cccs3)N12 (configuration not stated)
- inhibition of growth at 10 µM (HOP-62): 11.3%
- inhibition of growth at 10 µM (SF-268): > 10%
- inhibition of growth at 10 µM (RPMI-8226): > 10%
- inhibition of growth at 10 µM (SK-MEL-5): > 10%
- inhibition of growth at 10 µM (DU-145): > 10%
- inhibition of growth at 10 µM (UACC-257): > 10%
- inhibition of growth at 10 µM (HCC 2998): > 10%
- inhibition of growth at 10 µM (SNB-75): 16.6%
- inhibition of growth at 10 µM (U-251): > 10%
- inhibition of growth at 10 µM (HL-60(TB)): 11.4%
- inhibition of growth at 10 µM (MCF7): > 10%
- inhibition of growth at 10 µM (A549): > 10%
- inhibition of growth at 10 µM (MOLT-4): > 10%
- inhibition of growth at 10 µM (IGROV-1): > 10%
- inhibition of growth at 10 µM (NCI-H522): > 10%
- inhibition of growth at 10 µM (SK-MEL-28): > 10%
- inhibition of growth at 10 µM (EKVX): > 10%
- inhibition of growth at 10 µM (HCT-116): > 10%
- inhibition of growth at 10 µM (NCI/ADR-RES): > 10%
- inhibition of growth at 10 µM (UO-31): 24.5%
- inhibition of growth at 10 µM (OVCAR-4): > 10%
- inhibition of growth at 10 µM (SNB-19): > 10%
- inhibition of growth at 10 µM [1]: > 10%
- inhibition of growth at 10 µM (SF-295): > 10%
- inhibition of growth at 10 µM (KM12): > 10%
- inhibition of growth at 10 µM (BT-549): > 10%
- inhibition of growth at 10 µM (NCI-H226): > 10%
- inhibition of growth at 10 µM (M14): > 10%
- inhibition of growth at 10 µM (CCRF-CEM): > 10%
- inhibition of growth at 10 µM (T47D): > 10%
- inhibition of growth at 10 µM (A498): 14.3%
- inhibition of growth at 10 µM (UACC-62): > 10%
- inhibition of growth at 10 µM (NCI-H460): > 10%
- inhibition of growth at 10 µM (ACHN): > 10%
- inhibition of growth at 10 µM (HT-29): > 10%
- inhibition of growth at 10 µM (LOX IMVI): > 10%
- inhibition of growth at 10 µM (CAKI-1): > 10%
- inhibition of growth at 10 µM (K562): > 10%
- inhibition of growth at 10 µM (MDA-MB-435): > 10%
- inhibition of growth at 10 µM (SK-MEL-2): > 10%
- inhibition of growth at 10 µM (NCI-H23): > 10%

Structure (SMILES): O=c1[nH]cc(F)c(=O)[nH]1 [FLUOROURACIL]
- GI50 [2]: 61.4 µM
- TGI [2]: > 100 µM
- CC50 [2, 10]: > 100 µM
- TGI [3]: > 100 µM
- GI50 [4]: 76.4 µM
- TGI [4]: > 100 µM
- CC50 [4, 10]: > 100 µM
- GI50 [5]: 70.6 µM
- TGI [5]: > 100 µM
- CC50 [5, 10]: > 100 µM
- TGI [6]: > 100 µM
- CC50 [6, 10]: > 100 µM
- GI50 [7]: 22.7 µM
- TGI [7]: > 100 µM
- GI50 [8]: 45.6 µM
- TGI [8]: > 100 µM
- GI50 (NSCLC): > 100 µM
- TGI (NSCLC): > 100 µM
- CC50 (NSCLC; [10]): > 100 µM
- GI50 [9]: 8.4 µM
- TGI [9]: > 100 µM
